Experimental data: ChEMBL document CHEMBL1156877, “Discovery of 6-benzyloxyquinolines as c-Met selective kinase inhibitors” (Bioorg Med Chem Lett, 2010)

How the values were obtained:
[1] = target: Fibroblast growth factor receptor 2 (Homo sapiens, UniProt P21802); assay: Inhibition of recombinant FGFR2 by TR-FRET assay
Method in brief: (§1)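 Recombinant tyrosine kinase incubated with test compound and substrate peptide/ATP for 90 min at 30 °C; enzyme amount, ATP level, substrate and cation vary by kinase. Reaction stopped, then TR-FRET reagent with europium-labelled anti-phospho-substrate antibody added for 5 min at room temperature; substrate phosphorylation read as time-resolved fluorescence.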

[2] = Inhibition of recombinant PKA by IMAP assay
Method in brief: (§2)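 Recombinant enzyme mixed with test compound and substrate peptide/ATP solution, incubated 90 min at 30 °C; enzyme quantity, ATP, substrate and cation set per kinase. IMAP reagent then added for 5 min at room temperature, and peptide phosphorylation quantified by fluorescence polarization.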

CWR22R = assay: Cytotoxicity against human 22Rv1 cells after 96 hrs by WST8 assay; conditions: 22Rv1, 96 h
DU-145 = assay: Cytotoxicity against human DU145 cells after 96 hrs by WST8 assay; conditions: DU-145, 96 h
[3] = target: Protein-tyrosine kinase 6 (Homo sapiens, UniProt Q13882); assay: Inhibition of recombinant BRK by TR-FRET assay; method in brief: as §1
Protein-tyrosine kinase 6, sequence (Q13882 whole entry): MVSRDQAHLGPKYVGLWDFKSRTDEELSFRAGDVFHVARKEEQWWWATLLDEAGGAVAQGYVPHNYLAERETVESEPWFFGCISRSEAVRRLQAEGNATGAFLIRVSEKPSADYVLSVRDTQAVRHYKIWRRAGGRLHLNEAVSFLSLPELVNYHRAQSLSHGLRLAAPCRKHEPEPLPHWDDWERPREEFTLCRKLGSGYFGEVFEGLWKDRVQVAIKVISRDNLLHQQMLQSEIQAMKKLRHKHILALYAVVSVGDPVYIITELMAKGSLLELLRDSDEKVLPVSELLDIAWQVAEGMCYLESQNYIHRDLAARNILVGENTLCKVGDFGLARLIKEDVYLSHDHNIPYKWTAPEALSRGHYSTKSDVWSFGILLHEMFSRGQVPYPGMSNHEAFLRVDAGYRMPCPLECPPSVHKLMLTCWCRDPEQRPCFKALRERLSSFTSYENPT

NCI-H460 = assay: Cytotoxicity against human NCI-H460 cells after 96 hrs by WST8 assay; conditions: NCI-H460, 96 h
[4] = target: Insulin-like growth factor 1 receptor (Homo sapiens, UniProt P08069); assay: Inhibition of recombinant IGF1R by TR-FRET assay; method in brief: as §1
Insulin-like growth factor 1 receptor, sequence (P08069 31-736 limits assumed): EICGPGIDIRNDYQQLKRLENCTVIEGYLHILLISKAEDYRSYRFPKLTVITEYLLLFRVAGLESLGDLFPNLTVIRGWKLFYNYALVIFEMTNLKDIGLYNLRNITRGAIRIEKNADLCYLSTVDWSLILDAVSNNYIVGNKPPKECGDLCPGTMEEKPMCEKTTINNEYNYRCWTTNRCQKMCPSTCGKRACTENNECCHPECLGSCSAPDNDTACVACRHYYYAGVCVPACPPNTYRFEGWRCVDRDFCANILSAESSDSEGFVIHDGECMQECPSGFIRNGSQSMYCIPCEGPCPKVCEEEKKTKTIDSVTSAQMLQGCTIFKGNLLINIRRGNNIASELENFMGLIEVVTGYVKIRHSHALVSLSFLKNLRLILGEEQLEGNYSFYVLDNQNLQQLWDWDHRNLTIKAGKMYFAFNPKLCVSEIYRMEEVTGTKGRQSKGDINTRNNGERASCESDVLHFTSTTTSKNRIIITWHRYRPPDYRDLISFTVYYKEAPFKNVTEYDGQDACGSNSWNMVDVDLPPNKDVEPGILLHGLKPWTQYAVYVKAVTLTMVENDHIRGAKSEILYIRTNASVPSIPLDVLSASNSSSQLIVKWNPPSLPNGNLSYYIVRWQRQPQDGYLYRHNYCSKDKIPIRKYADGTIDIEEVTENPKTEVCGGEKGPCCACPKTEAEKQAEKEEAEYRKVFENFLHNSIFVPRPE
Insulin-like growth factor 1 receptor, sequence (P08069 741-1367 limits assumed): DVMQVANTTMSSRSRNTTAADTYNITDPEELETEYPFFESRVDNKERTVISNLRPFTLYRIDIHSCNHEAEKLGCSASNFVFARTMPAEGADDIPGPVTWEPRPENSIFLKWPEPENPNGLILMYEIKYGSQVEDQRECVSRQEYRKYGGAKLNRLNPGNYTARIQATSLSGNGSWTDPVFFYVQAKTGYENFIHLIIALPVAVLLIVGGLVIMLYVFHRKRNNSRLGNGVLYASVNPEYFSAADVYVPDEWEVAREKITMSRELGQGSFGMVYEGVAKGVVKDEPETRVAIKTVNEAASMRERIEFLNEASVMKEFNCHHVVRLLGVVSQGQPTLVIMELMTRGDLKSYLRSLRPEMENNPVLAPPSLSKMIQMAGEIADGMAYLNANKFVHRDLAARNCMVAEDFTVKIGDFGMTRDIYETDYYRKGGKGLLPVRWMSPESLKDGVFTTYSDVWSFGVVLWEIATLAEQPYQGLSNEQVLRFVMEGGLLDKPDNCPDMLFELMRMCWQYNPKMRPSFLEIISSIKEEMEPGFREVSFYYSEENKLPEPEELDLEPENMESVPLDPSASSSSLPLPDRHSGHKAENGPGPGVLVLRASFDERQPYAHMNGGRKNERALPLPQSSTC

MCF7 = assay: Cytotoxicity against human MCF7 cells after 96 hrs by WST8 assay; conditions: MCF7, 96 h
NCI-N87 = assay: Cytotoxicity against human NCI-N87 cells after 96 hrs by WST8 assay; conditions: NCI-N87, 96 h
[5] = target: Protein kinase C beta type (Homo sapiens, UniProt P05771); assay: Inhibition of recombinant PKCbeta1 by IMAP assay; method in brief: as §2
MKN-28 = assay: Cytotoxicity against human MKN28 cells after 96 hrs by WST8 assay; conditions: MKN-28, 96 h
Ephrin type-A receptor 2 = Ephrin type-A receptor 2 (Homo sapiens, UniProt P29317); assay: Inhibition of recombinant EphA2 by TR-FRET assay; method in brief: as §1
Ephrin type-A receptor 2, sequence (P29317 whole entry): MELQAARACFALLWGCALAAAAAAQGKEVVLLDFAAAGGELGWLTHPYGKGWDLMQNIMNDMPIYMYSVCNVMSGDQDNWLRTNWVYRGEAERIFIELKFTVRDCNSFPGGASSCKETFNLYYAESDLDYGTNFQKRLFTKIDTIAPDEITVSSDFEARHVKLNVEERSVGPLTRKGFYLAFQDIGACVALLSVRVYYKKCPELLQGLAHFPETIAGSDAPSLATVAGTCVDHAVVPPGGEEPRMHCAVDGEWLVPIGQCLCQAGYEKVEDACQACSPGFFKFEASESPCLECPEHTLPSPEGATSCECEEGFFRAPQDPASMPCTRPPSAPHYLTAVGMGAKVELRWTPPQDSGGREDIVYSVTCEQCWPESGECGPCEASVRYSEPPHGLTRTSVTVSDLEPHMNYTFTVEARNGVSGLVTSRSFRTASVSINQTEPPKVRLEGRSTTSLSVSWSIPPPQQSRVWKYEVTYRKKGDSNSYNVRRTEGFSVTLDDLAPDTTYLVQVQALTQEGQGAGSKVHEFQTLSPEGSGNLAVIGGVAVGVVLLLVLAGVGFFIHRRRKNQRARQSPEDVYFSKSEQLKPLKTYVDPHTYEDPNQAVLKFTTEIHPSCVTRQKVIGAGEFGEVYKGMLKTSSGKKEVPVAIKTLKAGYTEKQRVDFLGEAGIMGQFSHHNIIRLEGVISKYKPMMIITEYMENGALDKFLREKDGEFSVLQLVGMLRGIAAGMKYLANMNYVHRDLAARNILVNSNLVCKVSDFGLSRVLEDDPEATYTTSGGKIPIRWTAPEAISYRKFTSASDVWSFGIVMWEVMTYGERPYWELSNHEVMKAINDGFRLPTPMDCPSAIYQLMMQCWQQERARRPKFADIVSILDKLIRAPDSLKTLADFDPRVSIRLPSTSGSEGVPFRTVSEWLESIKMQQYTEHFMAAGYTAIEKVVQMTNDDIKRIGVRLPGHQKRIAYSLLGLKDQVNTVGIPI

ASPC1 = assay: Cytotoxicity against human AsPC1 cells after 96 hrs by WST8 assay; conditions: ASPC1, 96 h
[6] = target: Tyrosine-protein kinase Yes (Homo sapiens, UniProt P07947); assay: Inhibition of recombinant YES by TR-FRET assay; method in brief: as §1
HUVEC [7] = assay: Inhibition of ECGS-induced proliferation of HUVEC after 96 hrs by WST8 assay; conditions: Homo sapiens
[8] = target: Cyclin-dependent kinase 1 (Homo sapiens, UniProt P06493); assay: Inhibition of recombinant CDK1 by IMAP assay; method in brief: as §2
Cyclin-dependent kinase 1, sequence (P06493 whole entry): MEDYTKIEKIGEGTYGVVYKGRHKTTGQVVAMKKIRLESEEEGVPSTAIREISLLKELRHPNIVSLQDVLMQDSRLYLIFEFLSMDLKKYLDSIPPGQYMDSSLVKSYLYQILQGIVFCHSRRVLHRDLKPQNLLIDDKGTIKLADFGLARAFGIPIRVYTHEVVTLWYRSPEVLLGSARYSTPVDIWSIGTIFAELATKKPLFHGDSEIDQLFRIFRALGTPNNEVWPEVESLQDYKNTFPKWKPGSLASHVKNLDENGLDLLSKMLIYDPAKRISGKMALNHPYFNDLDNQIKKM

COLO 205 = assay: Cytotoxicity against human COLO205 cells after 96 hrs by WST8 assay; conditions: COLO 205, 96 h
[9] = target: RAC-alpha serine/threonine-protein kinase (Homo sapiens, UniProt P31749); assay: Inhibition of recombinant AKT1 by IMAP assay; method in brief: as §2
HUVEC [10] = assay: Inhibition of VEGF-induced proliferation of HUVEC after 96 hrs by WST8 assay; conditions: Homo sapiens
[11] = target: Hepatocyte growth factor receptor (Homo sapiens, UniProt P08581); assay: Inhibition of recombinant c-Met by TR-FRET assay
[12] = Inhibition of recombinant PDGFR by TR-FRET assay; method in brief: as §1
T47D = assay: Cytotoxicity against human T47D cells after 96 hrs by WST8 assay
[13] = target: T1, Tyrosine-protein kinase receptor UFO (Homo sapiens, UniProt P30530); assay: Inhibition of recombinant AXL by TR-FRET assay; method in brief: as §1
T1 sequence (P30530 whole entry): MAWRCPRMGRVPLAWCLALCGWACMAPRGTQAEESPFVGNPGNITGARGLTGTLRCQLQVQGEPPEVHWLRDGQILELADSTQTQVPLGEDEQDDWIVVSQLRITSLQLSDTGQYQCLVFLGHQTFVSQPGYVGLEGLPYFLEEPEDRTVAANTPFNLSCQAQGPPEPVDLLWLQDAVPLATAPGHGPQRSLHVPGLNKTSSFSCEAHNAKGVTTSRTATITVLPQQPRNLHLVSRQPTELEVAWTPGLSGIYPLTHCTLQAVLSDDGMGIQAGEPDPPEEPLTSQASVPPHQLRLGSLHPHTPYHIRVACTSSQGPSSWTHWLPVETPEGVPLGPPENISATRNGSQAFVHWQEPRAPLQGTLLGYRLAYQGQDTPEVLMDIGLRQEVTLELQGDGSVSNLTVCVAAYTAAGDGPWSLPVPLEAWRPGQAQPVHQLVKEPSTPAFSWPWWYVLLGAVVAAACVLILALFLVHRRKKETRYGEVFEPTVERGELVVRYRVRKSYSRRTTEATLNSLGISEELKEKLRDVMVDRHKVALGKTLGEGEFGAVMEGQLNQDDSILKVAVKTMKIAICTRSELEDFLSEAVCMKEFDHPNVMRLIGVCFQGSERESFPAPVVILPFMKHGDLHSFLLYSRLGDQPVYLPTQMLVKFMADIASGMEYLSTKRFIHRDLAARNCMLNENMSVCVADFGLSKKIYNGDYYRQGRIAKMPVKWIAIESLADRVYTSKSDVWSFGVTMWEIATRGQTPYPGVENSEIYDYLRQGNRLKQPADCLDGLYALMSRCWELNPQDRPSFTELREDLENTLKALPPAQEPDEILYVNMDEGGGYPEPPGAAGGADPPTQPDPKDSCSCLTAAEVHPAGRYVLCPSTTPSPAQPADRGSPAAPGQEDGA

PC-3 = assay: Cytotoxicity against human PC3 cells after 96 hrs by WST8 assay; conditions: PC-3, 96 h
WiDr = assay: Cytotoxicity against human WiDr cells after 96 hrs by WST8 assay
[14] = target: Mast/stem cell growth factor receptor Kit (Homo sapiens, UniProt P10721); assay: Inhibition of recombinant Kit by TR-FRET assay; method in brief: as §1
Mast/stem cell growth factor receptor Kit, sequence (P10721 whole entry): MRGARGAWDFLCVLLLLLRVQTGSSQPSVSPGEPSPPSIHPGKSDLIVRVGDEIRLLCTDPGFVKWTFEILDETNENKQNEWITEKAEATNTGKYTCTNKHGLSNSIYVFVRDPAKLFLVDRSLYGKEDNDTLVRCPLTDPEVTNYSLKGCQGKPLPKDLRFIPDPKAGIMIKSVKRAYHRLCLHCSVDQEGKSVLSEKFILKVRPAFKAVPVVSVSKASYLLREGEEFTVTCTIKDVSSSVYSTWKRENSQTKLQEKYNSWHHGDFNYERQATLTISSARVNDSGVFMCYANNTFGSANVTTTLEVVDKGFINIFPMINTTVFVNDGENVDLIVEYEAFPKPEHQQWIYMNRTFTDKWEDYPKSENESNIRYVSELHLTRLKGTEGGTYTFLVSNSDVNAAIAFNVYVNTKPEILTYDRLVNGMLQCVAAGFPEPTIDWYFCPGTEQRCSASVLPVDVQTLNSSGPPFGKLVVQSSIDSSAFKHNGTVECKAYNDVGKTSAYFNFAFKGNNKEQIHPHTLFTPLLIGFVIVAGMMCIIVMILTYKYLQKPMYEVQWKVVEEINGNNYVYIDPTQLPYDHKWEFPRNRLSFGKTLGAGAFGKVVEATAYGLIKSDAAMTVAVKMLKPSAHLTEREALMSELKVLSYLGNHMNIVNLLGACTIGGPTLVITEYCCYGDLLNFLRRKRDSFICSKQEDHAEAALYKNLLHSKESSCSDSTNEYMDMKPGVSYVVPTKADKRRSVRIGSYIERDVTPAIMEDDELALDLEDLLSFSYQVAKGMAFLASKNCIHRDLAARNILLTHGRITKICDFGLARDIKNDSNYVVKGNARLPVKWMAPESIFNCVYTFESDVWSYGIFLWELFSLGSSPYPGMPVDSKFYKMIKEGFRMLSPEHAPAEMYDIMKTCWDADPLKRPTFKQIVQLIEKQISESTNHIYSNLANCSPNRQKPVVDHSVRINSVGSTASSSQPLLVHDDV

[15] = target: Leukocyte tyrosine kinase receptor (Homo sapiens, UniProt P29376); assay: Inhibition of recombinant LTK by TR-FRET assay; method in brief: as §1
[16] = target: Tyrosine-protein kinase Fyn (Homo sapiens, UniProt P06241); assay: Inhibition of recombinant Fyn by TR-FRET assay; method in brief: as §1
[17] = target: Protein kinase C alpha type (Homo sapiens, UniProt P17252); assay: Inhibition of recombinant PKCalpha by IMAP assay; method in brief: as §2
MDA-MB-231 = assay: Cytotoxicity against human MDA-MB-231 cells after 96 hrs by WST8 assay; conditions: MDA-MB-231, 96 h
CAPAN-1 = assay: Cytotoxicity against human Capan1 cells after 96 hrs by WST8 assay; conditions: CAPAN-1, 96 h

SMILES: C[C@@H](Oc1ccc2ncc(C3CC3C(N)=O)cc2c1)c1c(Cl)ccc(F)c1Cl (stereo partly specified)
- IC50 [1]: 12 µM
- IC50 [2]: > 50 µM
- IC50 (CWR22R): > 1 µM
- IC50 (DU-145): > 1 µM
- IC50 [3]: > 50 µM
- IC50 (NCI-H460): > 1 µM
- IC50 [4]: 27 µM
- IC50 (MCF7): > 1 µM
- IC50 (NCI-N87): > 1 µM
- IC50 [5]: > 50 µM
- IC50 (MKN-28): > 1 µM
- IC50 (Ephrin type-A receptor 2): 5.2 µM
- IC50 (ASPC1): > 1 µM
- IC50 [6]: > 50 µM
- IC50 (HUVEC [7]): 9.9 µM
- IC50 [8]: > 50 µM
- IC50 (COLO 205): > 1 µM
- IC50 [9]: > 50 µM
- IC50 (HUVEC [10]): 6.7 µM
- IC50 [11]: 0.0093 µM
- IC50 [12]: > 50 µM
- IC50 (T47D): > 1 µM
- IC50 [13]: 0.43 µM
- IC50 (PC-3): > 1 µM
- IC50 (WiDr): > 1 µM
- IC50 [14]: 41 µM
- IC50 [15]: 10 µM
- IC50 [16]: 25 µM
- IC50 [17]: > 50 µM
- IC50 (MDA-MB-231): > 1 µM
- IC50 (CAPAN-1): > 1 µM
